Hits are enriched below; roughly 3.8% of the tested compounds scored in any of these assays.
ARNT TACC3 PPI: ARNT/TACC3 interaction disruption | inhibition, % at 9.99 µM | AlphaScreen His-ARNT PAS-B/GST-TACC3 binding, luminescence; TACC3 fragment carries E629A point mutation | Q9Y6A5 | 390,000 tested, 0.66% active;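 active means mean inhibition of replicates at least 50% and at least half of replicates each reaching 50%; inconclusive means half or more replicates reach 50% but mean below 50%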;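 further: 0% = complete ARNT plus TACC3 wells and 100% = ARNT alone without TACC3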
FN deposition inh: fibronectin deposition inhibition. inhibition, % at 12.6 µM. AH1F fibroblasts, Alexa488-fibronectin deposition fluorescence, overnight. AID 743247. 350,000 tested, 0.086% active;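 active means mean inhibition across replicates of 30% or more, regardless of how many single replicates reach that level; inconclusive means mean under 30% yet at least half of replicates reach 30%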;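 further: positive control wells lacked labelled fibronectin entirely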
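Measured by – fluorescence 485/525 nm · System – AH1F fibroblast monolayer, labelled fibronectin deposition · Amount – 10000 cells per well · Buffer or medium – serum-reduced DMEM (2% serum) · Doses – single dose, pinned · Also added – fluorescent fibronectin at 24 nM final · Schedule – 1 h cell attachment, overnight exposure to compound and label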
Xi reactivation: reactivates the inactive X chromosome in mouse fibroblasts; XiGFP mouse fibroblasts, % GFP-positive cells imaging, 3 d; cells co-treated with 5-aza-dC sensitizer; scaled so ellipticine positive control = 100%; 360,000 tested, 0.055% active; activation, % at 7.58 µM;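 active means mean normalized replicate activation at least 10% and every replicate at or above 10%; inconclusive means only one of the two criteria met; inactive means mean below 10% and not all replicates reach 10%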;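 further: 0% = median of on-plate neutral control wells and 100% = ellipticine 6 µM median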
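Assay system: SV40-immortalized XiGFP fibroblast cells, line 68-5-11; buffer or medium: DMEM plus 5-aza-dC sensitizer; compound: one concentration, pinned; timing: compounds 3 days, fix/stain 15 min at room temperature; benchmarks: positive control ellipticine, 6 µM final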
FGF22 binding: binders of recombinant human FGF22 by thermal shift | 340,000 tested, 1.5% active | SYPRO orange fluorescence; percent of sucrose octasulfate shift, DMSO zero | activity (Tm shift, normalised), % at 9.99 µM | Q9HCT0;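 active means mean Tm shift, scaled 0 neutral to 100 positive control, at about 1.3% or above, every replicate too, limit read from the data; inconclusive means no clear call, values can overlap the other calls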
Target sequence (Q9HCT0 whole entry, looked up): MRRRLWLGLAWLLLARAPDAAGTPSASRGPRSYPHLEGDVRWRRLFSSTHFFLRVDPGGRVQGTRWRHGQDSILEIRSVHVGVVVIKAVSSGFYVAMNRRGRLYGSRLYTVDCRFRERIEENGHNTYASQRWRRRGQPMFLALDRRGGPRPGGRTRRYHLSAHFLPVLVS
SIRT5 inh: blocks human SIRT5 desuccinylation of peptide. Q9NXA8. Purified SirT5, succinyl-peptide AMC, trypsin-coupled fluorescence. inhibition, % at 15 µM. 330,000 tested, 1.1% active. AID 652115; in the data active means inhibition above about 15%; inconclusive means no clear call, values can overlap the other calls
Target sequence (Q9NXA8 whole entry, looked up): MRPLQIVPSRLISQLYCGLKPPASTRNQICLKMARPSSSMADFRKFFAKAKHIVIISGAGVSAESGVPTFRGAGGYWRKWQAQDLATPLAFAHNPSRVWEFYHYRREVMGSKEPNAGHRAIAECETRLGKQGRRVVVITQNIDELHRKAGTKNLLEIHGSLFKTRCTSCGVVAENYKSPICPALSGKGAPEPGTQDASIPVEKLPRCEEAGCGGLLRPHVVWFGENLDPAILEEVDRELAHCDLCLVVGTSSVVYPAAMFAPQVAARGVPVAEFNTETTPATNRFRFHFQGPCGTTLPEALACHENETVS
DENV2 CPE rescue: DENV2-induced cell death inhibition. DENV2-infected cells, cytopathic effect rescue, plate reader. CPE inhibition, % at 9.99 µM. 350,000 tested, 1.7% active. AID 651640; in the data active means CPE inhibition above about 20%, passing the limit was not always enough; inconclusive means no clear call, values can overlap the other calls; tested in BHK-21 cells;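 further: 0% = median of neutral control wells and 100% = median of positive control wells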
Numbers without * were called inactive.

Screening CN(C)C(=O)C[C@@H]1C[C@H]2c3cc(NC(=O)Nc4ccccc4)ccc3O[C@H]2[C@H](CO)O1 returned ARNT TACC3 PPI -3, FN deposition inh -1, Xi reactivation 0, FGF22 binding 0 and DENV2 CPE rescue 3.
Cc1cc(Br)ccc1NC(=O)CN(C)C(=O)COc1cccc2c1OC(C)(C)C2 was read as ARNT TACC3 PPI 0, Xi reactivation 0, FGF22 binding 0, SIRT5 inh -2 and DENV2 CPE rescue 91*.
`O=C(/C=C/c1ccc(S(=O)(=O)N2CCOCC2)cc1)NCc1ccc(Cl)cc1` gave ARNT TACC3 PPI 14*, FN deposition inh -6, Xi reactivation 0, FGF22 binding 0 and DENV2 CPE rescue -2.
Screening CCN(CC(=O)Nc1ccc(C)c(F)c1)CC(=O)NC(C)(C)C returned ARNT TACC3 PPI -10, FN deposition inh -9, Xi reactivation 0, FGF22 binding 43*, SIRT5 inh -3 and DENV2 CPE rescue -7.
For Cc1ccccc1S(=O)(=O)N1[C@@H](C#N)[C@@H](c2ccccc2)[C@@H]1CO the results were ARNT TACC3 PPI -22, FN deposition inh -11, Xi reactivation 0, FGF22 binding 0, SIRT5 inh 0 and DENV2 CPE rescue 7.
`O=C(CN1CC(=O)Nc2ccccc21)NCCc1ccc(Cl)cc1Cl` gave ARNT TACC3 PPI -4, FN deposition inh -2, Xi reactivation 0, FGF22 binding 44*, SIRT5 inh -3 and DENV2 CPE rescue 10.
`Cc1cccc(C)c1NC(=O)CN1CCN(C(=O)C2CCC2)CC1` gave ARNT TACC3 PPI -6, FN deposition inh -3, Xi reactivation 0, FGF22 binding 0, SIRT5 inh 13 and DENV2 CPE rescue 3.
C[C@H]1CN=C(Nc2ccccc2)N1CCCC1CCCC1 was read as ARNT TACC3 PPI -2, FN deposition inh 13, Xi reactivation 0, FGF22 binding 0, SIRT5 inh -5 and DENV2 CPE rescue 58*.
COc1ccc(C(C(=O)NC(C)(C)C)N(CCc2ccccc2)C(=O)CCC(=O)Nc2cc(C)on2)cc1 (stereo not given) was read as ARNT TACC3 PPI 29, FN deposition inh -3, Xi reactivation 0, FGF22 binding 0, SIRT5 inh 5 and DENV2 CPE rescue 1.
For CC(=O)N1CCN(C(=O)c2cc(S(=O)(=O)Nc3ccc(S(C)(=O)=O)cc3)ccc2Cl)CC1 the results were ARNT TACC3 PPI -7, FN deposition inh 1, Xi reactivation 0, FGF22 binding 44*, SIRT5 inh 1 and DENV2 CPE rescue 3.
Screening COC(=O)c1c(CC[C@@H](CO)NC(=O)N[C@H](Cn2cc(-c3cncn3C)nn2)C(C)C)oc(C(C)=O)c1C(=O)OC returned FGF22 binding 1.6*, SIRT5 inh 2 and DENV2 CPE rescue 4.
For Cc1ccc([C@H]2C(C(=O)O)=C[C@@H](C(C)(C)C)N2S(=O)(=O)c2ccc(C)cc2)cc1 the results were ARNT TACC3 PPI -7, FN deposition inh 3, Xi reactivation 0, FGF22 binding 0, SIRT5 inh 1 and DENV2 CPE rescue inconclusive.
`COc1ccc(S(=O)(=O)N(C)C[C@H]2OCCCC[C@H](C)Oc3ccc(NC(=O)Nc4cccc5ccccc45)cc3C(=O)N([C@@H](C)CO)C[C@@H]2C)cc1` gave Xi reactivation 0, FGF22 binding 1, SIRT5 inh -3 and DENV2 CPE rescue 2.
`CC1(C(=O)OCC(=O)Nc2nnc(-c3ccccc3)o2)CC1(Cl)Cl` (stereo not given) gave ARNT TACC3 PPI 49*, FN deposition inh 4, Xi reactivation 0, FGF22 binding 0, SIRT5 inh 0 and DENV2 CPE rescue 6.
Screening Cc1cc(/C=N/Nc2ccc([N+](=O)[O-])cn2)c(C)n1-c1ccc(C(=O)O)cc1 returned FN deposition inh 5, Xi reactivation 0, FGF22 binding 0, SIRT5 inh 32* and DENV2 CPE rescue -1.
For O=C(C[C@@H]1CC[C@H]2[C@@H](COC[C@@H](O)CN2Cc2nccs2)O1)NCc1ccc(Cl)cc1 the results were ARNT TACC3 PPI 10, FN deposition inh -12, Xi reactivation 0, FGF22 binding 0, SIRT5 inh -2 and DENV2 CPE rescue -2.
CC(C)(C)NC(=O)NC(=O)CN1CCCCC1 was read as ARNT TACC3 PPI 1, FN deposition inh -13, Xi reactivation 0, FGF22 binding 43*, SIRT5 inh -3 and DENV2 CPE rescue 5.
For CCn1ccnc1CNCc1ccc(OCC(O)CN(C)Cc2ccccc2)cc1 (stereo not given) the results were ARNT TACC3 PPI 47*, FN deposition inh 1, Xi reactivation 0, FGF22 binding 1, SIRT5 inh -2 and DENV2 CPE rescue -2.
Screening CNC(=O)C[C@H]1CC[C@@H]2[C@@H](COc3ccc(NC(=O)Nc4cccc(F)c4)cc3C(=O)N2C)O1 returned FN deposition inh 1 and Xi reactivation 0.
For C[C@@H]1CN([C@H](C)CO)S(=O)(=O)c2ccc(-c3ccc(C#N)cc3)cc2O[C@H]1CN(C)Cc1cccc(F)c1 the results were ARNT TACC3 PPI -8, Xi reactivation -1, FGF22 binding 0, SIRT5 inh 3 and DENV2 CPE rescue 0.
`COC(=O)c1ccc2nc(C3CCCCC3)c(Cc3ccccc3OC)n2c1` gave FN deposition inh 0, Xi reactivation 0, FGF22 binding 0, SIRT5 inh -3 and DENV2 CPE rescue 20*.
Screening CC(C)NC(=O)Nc1ccc2c(c1)C(=O)N([C@@H](C)CO)C[C@@H](C)[C@H](CN(C)C(=O)CCC(F)(F)F)OCCCC[C@@H](C)O2 returned ARNT TACC3 PPI -3, FN deposition inh -5, Xi reactivation 0, FGF22 binding 0, SIRT5 inh 1 and DENV2 CPE rescue 3.
COc1ccc(NC(=O)Nc2ccc3c(c2)[C@@H]2C[C@H](CC(=O)N4CCOCC4)O[C@H](CO)[C@@H]2O3)cc1 was read as ARNT TACC3 PPI 5, FN deposition inh -8, Xi reactivation 0, FGF22 binding 0 and DENV2 CPE rescue 2.
Screening CCSc1nnc(-c2ccccc2NC(C)=O)c(=O)[nH]1 returned ARNT TACC3 PPI 3 and FN deposition inh 7.

Source: PubChem (Broad Institute)
